Data reported in ChEMBL document CHEMBL4251647, “Synthesis, anticancer activity and mechanism of action of new thiazole derivatives” (Eur J Med Chem, 2018).

How the values were obtained:
HT-29 [1] = experiment: Cytotoxicity against human HT-29 cells assessed as inhibition of cell viability at 25 ug/ml after 72 hrs by MTT assay relative to control; type: functional; details: HT-29, 72 h
Summary of the method: (§1)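 Single-concentration MTT screen at 25 µg/mL for 72 h. Seeding was 3 x 10^5 cells/mL (HL-60, K562) or 1 x 10^5 cells/mL (adherent), with 24 h preincubation. MTT was added for the final 3 h, formazan dissolved in DMSO and absorbance read at 560 nm. Results are given as percent inhibition ± SD.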

HL-60 [2] = experiment: Cytotoxicity against human HL60 cells assessed as inhibition of cell viability at 25 ug/ml after 72 hrs by MTT assay relative to control; type: functional; details: HL-60, 72 h; summary of the method: as §1
K562 [3] = experiment: Cytotoxicity against human K562 cells assessed as inhibition of cell viability at 25 ug/ml after 72 hrs by MTT assay relative to control; type: functional; details: K562, 72 h; summary of the method: as §1
NCI-H292 [4] = experiment: Cytotoxicity against human NCI-H292 cells assessed as inhibition of cell viability at 25 ug/ml after 72 hrs by MTT assay relative to control; type: functional; details: NCI-H292, 72 h; summary of the method: as §1
HEp-2 [5] = experiment: Cytotoxicity against human Hep2 cells assessed as inhibition of cell viability at 25 ug/ml after 72 hrs by MTT assay relative to control; type: functional; details: HEp-2, 72 h; summary of the method: as §1
HEp-2 [6] = experiment: Cytotoxicity against human Hep2 cells assessed as inhibition of cell viability after 72 hrs by MTT assay; type: functional, cell-based; details: HEp-2, 72 h
Summary of the method: (§2)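 MTT assay. Leukaemic lines were seeded at 3 x 10^5 cells/mL and adherent lines at 1 x 10^5 cells/mL, then preincubated 24 h. Compounds were added at 0.098–25.0 µg/mL for 72 h, with MTT for the last 3 h. Formazan was dissolved in DMSO and read at 560 nm. IC50 came from regression; triplicate, two independent experiments.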

NCI-H292 [7] = experiment: Cytotoxicity against human NCI-H292 cells assessed as inhibition of cell viability after 72 hrs by MTT assay; type: functional, cell-based; details: NCI-H292, 72 h; summary of the method: as §2
K562 [8] = experiment: Cytotoxicity against human K562 cells assessed as inhibition of cell viability after 72 hrs by MTT assay; type: functional, cell-based; details: K562, 72 h; summary of the method: as §2
PBMC = experiment: Cytotoxicity against human PBMC cells assessed as inhibition of cell viability after 72 hrs by alamar blue assay; type: cell-based
Summary of the method: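 PBMC from healthy donors were grown in RPMI-1640 with 20% FBS and 2% phytohaemagglutinin, then plated at 10^6 cells/mL. After 24 h, compounds (0.048–25 µg/mL, in DMSO) were added for 72 h. Resazurin was added for the final 24 h and absorbance read at 570 and 595 nm as percent of control.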

HL-60 [9] = experiment: Cytotoxicity against human HL60 cells assessed as inhibition of cell viability after 72 hrs by MTT assay; type: functional, cell-based; details: HL-60, 72 h; summary of the method: as §2
HT-29 [10] = experiment: Cytotoxicity against human HT-29 cells assessed as inhibition of cell viability after 72 hrs by MTT assay; type: functional, cell-based; details: HT-29, 72 h; summary of the method: as §2
Erythrocyte = experiment: Hemolytic activity in human erythrocytes after 1 hr by spectrophotometric method; type: ADME, cell-based
Summary of the method: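 Human erythrocytes as a 2% suspension in 0.85% NaCl with 10 mM CaCl2 were exposed to 0.78–250 µg/mL for 1 h at room temperature. After centrifugation, released haemoglobin in the supernatant was read at 540 nm. Triton X-100 (1%) served as positive control; EC50 is the concentration giving 50% haemolysis.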

K562 [11] = experiment: Cytotoxicity against human K562 cells assessed as inhibition of cell viability after 24 hrs by MTT assay; type: functional, cell-based; details: K562, 24 h
Summary of the method: (§3)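 K562 cells (3 x 10^5 cells/mL, RPMI-1640 with 10% FBS) were treated with serial dilutions for 24 or 48 h. Viability was read by MTT (absorbance at 560 nm after DMSO solubilisation), and IC50 was obtained by regression.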

K562 [12] = experiment: Cytotoxicity against human K562 cells assessed as inhibition of cell viability after 48 hrs by MTT assay; type: functional, cell-based; details: K562, 48 h; summary of the method: as §3
[13] = Selectivity index, ratio of IC50 for human PBMC to IC50 for human K562 cells; type: toxicity; details: human PBMC and human K562 cells, read-out: Ratio IC50
Summary of the method: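 Ratio of IC50 in PBMC (Alamar blue, 72 h) to IC50 in K562 cells (MTT, 72 h), calculated as SI = IC50(PBMC)/IC50(K562).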

K562 [14] = experiment: Cytotoxicity against human K562 cells assessed as inhibition of cell viability by MTT assay; type: functional, cell-based; details: TDE = time-dependent effect
K562 [15] = experiment: Cell cycle arrest in human K562 cells assessed as accumulation at S-phase at 0.2 uM after 48 hrs by flow cytometry (reference value: 17.39 +/- 0.84%); type: functional
Summary of the method: (§4)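 K562 cells seeded at 3 x 10^5 cells/mL in RPMI-1640 and exposed 48 h at 37 °C, 5% CO2. Cells were stained with propidium iodide (Guava cell cycle kit) and 5,000 events acquired by flow cytometry. Vehicle control was 0.1% DMSO. Two independent experiments, each in triplicate.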

K562 [16] = experiment: Cell cycle arrest in human K562 cells assessed as accumulation at G2/M-phase at 0.2 uM after 48 hrs by flow cytometry (reference value: 35.97 +/- 1.94%); type: functional; summary of the method: as §4
K562 [17] = experiment: Induction of DNA damage in human K562 cells at 0.5 uM after 48 hrs by propidium iodide staining based flow cytometry (reference value: 3.62 +/- 0.37%); type: functional
K562 [18] = experiment: Cell cycle arrest in human K562 cells assessed as accumulation at G1-phase at 0.2 uM after 48 hrs by flow cytometry (reference value: 45.54 +/- 1.34%); type: functional; summary of the method: as §4
K562 [19] = experiment: Induction of mitochondrial membrane potential depolarization in human K562 cells at 0.5 uM after 48 hrs by Rho-123 staining based flow cytometry (reference value: 12.24 +/- 0.61%); type: functional

Row | Structure (SMILES) | inhibition at 25 µg/mL (HT-29 [1]) [%] | inhibition at 25 µg/mL (HL-60 [2]) [%] | inhibition at 25 µg/mL (K562 [3]) [%] | inhibition at 25 µg/mL (NCI-H292 [4]) [%] | inhibition at 25 µg/mL (HEp-2 [5]) [%] | IC50 (HEp-2 [6]) [µM] | IC50 (NCI-H292 [7]) [µM] | IC50 (K562 [8]) [µM] | IC50 (PBMC) [µM] | IC50 (HL-60 [9]) [µM] | IC50 (HT-29 [10]) [µM] | EC50 (Erythrocyte) [µg/mL] | further results
1 | COc1ccc(-c2cs/c(=N/N=C/c3ccc(C(F)(F)F)cc3)n2C)cc1 | 62.5 | 67.8 | 50.4 | 68.3 | 53.7 |  |  |  |  |  |  |  | 
2 | Cn1c(-c2ccc([N+](=O)[O-])cc2)cs/c1=N/N=C/c1ccc(C(F)(F)F)cc1 | 75.1 | 83.2 | 59.8 | 44.1 | 84.8 | 26.4 | > 61.4 | > 61.4 | 140 | 11.8 | 47.8 | > 250 | 
3 | Fc1ccc(-c2cs/c(=N/N=C/c3ccc(C(F)(F)F)cc3)n2-c2ccccc2)cc1 | 74.6 | 26.2 | 59.1 | 41.8 | 22 |  |  |  |  |  |  |  | 
4 | FC(F)(F)c1ccc(/C=N/N=c2/scc(-c3ccc(Cl)cc3Cl)n2-c2ccccc2)cc1 |  | 14.4 |  | 38.5 |  |  |  |  |  |  |  |  | 
5 | COc1ccc(-c2csc(N/N=C/c3ccc(C(F)(F)F)cc3)n2)cc1 | 76.2 | 89.1 | 61.5 | 68.5 | 78.2 | 11.3 | > 66.2 | > 66.2 | 130 | 3.67 | 22.7 | > 250 | 
6 | FC(F)(F)c1ccc(/C=N/Nc2nc(-c3ccccc3)cs2)cc1 |  | 40.6 |  | 49.8 | 34.7 |  |  |  |  |  |  |  | 
7 | FC(F)(F)c1ccc(/C=N/Nc2nc(-c3ccc(Br)cc3)cs2)cc1 | 67.4 | 46.7 | 25 | 64.2 | 17.1 |  |  |  |  |  |  |  | 
8 | O=[N+]([O-])c1ccc(-c2csc(N/N=C/c3ccc(C(F)(F)F)cc3)n2)cc1 | 59.3 | 80.2 | 87.2 | 96.3 | 90 | 27.3 | 7.41 | 16.9 | 53.2 | 11.5 | > 63.6 | > 250 | 
9 | CNC(=S)N/N=C/c1ccc(C(F)(F)F)cc1 | 88.7 | 94.6 | 82.6 | 93.3 | 88.1 | 12.6 | 20.8 | 13.2 | 93.3 | 17.2 | 5.06 | > 250 | 
10 | N=C(S)N/N=C/c1ccc(C(F)(F)F)cc1 | 85.4 | 95.3 | 87.2 | 89.5 | 91.8 | 6.27 | 10.8 | 6.42 | 80.2 | 12.7 | 9.02 | > 250 | IC50 (K562 [11]): > 101 µM; IC50 (K562 [12]): 34 µM; selectivity ratio [13]: 12.5; Activity (K562 [14]): Tde
11 | COc1ccc(-c2cs/c(=N/N=C/c3ccc(C(F)(F)F)cc3)n2-c2ccccc2)cc1 | 58.5 | 36.7 | 59.2 | 66.3 | 81.8 |  |  |  |  |  |  |  | 
12 | FC(F)(F)c1ccc(/C=N/Nc2nc(-c3ccc(Cl)cc3)cs2)cc1 | 40.1 | 61.4 | 50.5 | 67.7 | 33 |  |  |  |  |  |  |  | 
13 | Cc1ccc(-c2csc(N/N=C/c3ccc(C(F)(F)F)cc3)n2)cc1 | 42.7 | 45.2 | 20.9 | 62.3 | 59.9 |  |  |  |  |  |  |  | 
14 | FC(F)(F)c1ccc(/C=N/NC(=S)Nc2ccccc2)cc1 | 74.7 | 37.7 | 71.2 | 58.4 | 63.6 |  |  |  |  |  |  |  | 
15 | COc1cccc2c1C(=O)c1c(O)c3c(c(O)c1C2=O)C[C@@](O)(C(=O)CO)C[C@@H]3O[C@H]1C[C@H](N)[C@H](O)[C@H](C)O1 [DOXORUBICIN] |  |  |  |  |  | 1.21 | 0.19 | 1.38 | 0.38 | 0.19 | 0.69 |  | Activity (K562 [15]): 10.67%; Activity (K562 [16]): 81.29%; Activity (K562 [17]): 19.69%; Activity (K562 [18]): 9.53%; Activity (K562 [19]): 23.6%
16 | FC(F)(F)c1ccc(/C=N/Nc2nc(-c3ccc(Cl)c(Cl)c3)cs2)cc1 | 84 | 96.4 | 47.8 | 98.2 | 83.5 | 10.4 | 6.57 | > 60.1 | 65.6 | 4.23 | 12.2 | > 250 | 
17 | O=[N+]([O-])c1cccc(-c2csc(N/N=C/c3ccc(C(F)(F)F)cc3)n2)c1 | 79.4 | 77.4 | 75.5 | 75.1 | 84.3 | 34.2 | 22.8 | 10.2 | 151 | 29.3 | 23.9 | > 250 | 
18 | Cn1c(-c2ccc(Cl)cc2Cl)cs/c1=N/N=C/c1ccc(C(F)(F)F)cc1 | 52.7 | 43.5 | 69.7 | 35.7 | 33.5 |  |  |  |  |  |  |  | 
19 | Fc1ccc(-c2csc(N/N=C/c3ccc(C(F)(F)F)cc3)n2)cc1 | 70.1 | 58.1 | 61.6 | 78.8 | 62.6 |  |  |  |  |  |  |  | 
20 | FC(F)(F)c1ccc(/C=N/N=c2/scc(-c3ccc(Cl)cc3)n2-c2ccccc2)cc1 | 82.2 | 28.4 | 59 | 87.8 | 58.7 |  |  |  |  |  |  |  | 
21 | FC(F)(F)c1ccc(/C=N/Nc2nc(-c3cccc4ccccc34)cs2)cc1 | 45.8 | 39.1 | 44.9 | 35.7 | 28.5 |  |  |  |  |  |  |  | 
22 | Cc1sc(N/N=C/c2ccc(C(F)(F)F)cc2)nc1-c1ccccc1 | 46.2 | 30.9 | 25 | 60.9 | 29.5 |  |  |  |  |  |  |  | 
